# Experimental data from different studies.
# Protocols differ between the studies behind these lines.
# Organism: Hepatitis C virus
# Effect on: viral replication
# Mode: inhibitor
# Notes: replicon
SMILES,test,test system,conditions,EC50 [nM]
CCC(CC)COC(=O)[C@H](C)N[P@](=O)(OC[C@H]1O[C@@](C#N)(c2ccc3c(N)ncnn23)[C@H](O)[C@@H]1O)Oc1ccccc1,,"Huh7.5, GETYPE3 GETYPE3A",,190
C=C1CC[C@H](O)C/C1=C/C=C1\CCC[C@]2(C)[C@@H]([C@H](C)/C=C/[C@H](C)C(C)C)CC[C@@H]12,luciferase,"BM4-5, GETYPE1B",72 h,12800
CC(C)(CO)C(=O)SCCOP(=O)(NCc1ccccc1)OC[C@H]1O[C@@H](n2cnc3c(=O)[nH]c(N)nc32)[C@](C)(O)[C@@H]1O (mixture of isomers),,"Huh-7, GETYPE1",,300
O=C1N[C@H]2[C@H](CS[C@H]2CCCCC(=O)N2CCC[C@@H]2C(=O)Nc2ccc(/C=C/c3ccc(NC(=O)[C@H]4CCCN4C(=O)Cc4ccccc4)cc3)cc2)N1,,GETYPE1B,,> 10000
COc1nc(N)nc2c1ncn2[C@@H]1O[C@H](COP(=O)(N[C@@H](C)C(=O)OCC(C)(C)C)Oc2cccc3ccccc23)[C@@H](O)[C@@]1(C)O (stereo partly shown),,GETYPE2A,96 h,7.3
CN1CCN(C(c2ccccc2)c2ccc(Cl)cc2)CC1 (racemic),,"Huh-7.5.1, GETYPE2A",48 h,44
C=C1/C(=C\C=C2/CCC[C@]3(C)[C@@H]([C@H](C)CCCC(C)(C)O)CC[C@@H]23)C[C@@H](O)C[C@@H]1O,luciferase,GETYPE2A,72 h,5430
O=c1oc2c(O)c(O)cc3c(=O)oc4c(O)c(O)cc1c4c23,,"Huh-7, GETYPE2A",48 h,~60000
CCN1CCN(C2c3ccccc3-c3ccc(Br)cc32)CC1 (stereo not shown),,"Huh-7.5.1, GETYPE2A",48 h,> 1000
COC(=O)N[C@H](C(=O)N1CCC[C@H]1c1ncc(-c2ccc(-c3ccc(-c4cnc([C@@H]5CCCN5C(=O)[C@@H](NC(=O)OC)C(C)C)[nH]4)cc3)cc2)[nH]1)C(C)C,,GETYPE1B,,0.009
